According to ChEMBL document CHEMBL5653630, “Activation of the p53-MDM4 regulatory axis defines the anti-tumour response to PRMT5 inhibition through its role in regulating cellular splicing” (Sci Rep, 2018):
Calls of active or inactive are those of the source. The calls are words filed in the database; no cut-off is given here.

Tests used:
Z-138 [1] = assay: Induction of cell cycle arrest in human Z138 cells assessed as increase in sub-2n cell population measured upto 1000 nM measured for 5 days by propidium iodide staining based flow cytometric analysis; type: functional; settings: time 5.0 day
MCF7 = assay: Induction of cell cycle arrest in human MCF7 cells assessed as increase in sub-2N cell population measured upto 5000 nM measured for 7 to 10 days by propidium iodide staining based flow cytometric analysis; type: functional; settings: time 7-10 day
Z-138 [2] = assay: Induction of apoptosis in human Z138 cells assessed as dead cells incubated for 6 days by annexin-V/FITC propidium iodide staining based flow cytometry analysis; type: functional, cell-based; settings: dose 200.0 nM, time 6.0 day
[3] = target: E3 ubiquitin-protein ligase Mdm2 (Homo sapiens) (UniProt Q00987); assay: In vivo inhibition of PRMT5 in human Z138 cells xenografted in mouse assessed as increase in MDM2 expression at 100 mg/kg, po BID measured for 7 days; type: functional, organism-based; settings: Z-138, time 7.0 day
MEG-01 = assay: Antiproliferative activity against human MEG-01 cells assessed as cell growth inhibition incubated for 10 days; type: functional; settings: MEG-01, 240 h, time 10 day
SW48 = assay: Antiproliferative activity against human SW48 cells assessed as cell growth inhibition incubated for 10 days; type: functional; settings: SW48, 240 h, time 10 day
SW-620 = assay: Antiproliferative activity against human SW620 cells assessed as cell growth inhibition incubated for 10 days; type: functional; settings: SW-620, 240 h, time 10 day
NCI-H508 = assay: Antiproliferative activity against human NCI-H508 cells assessed as cell growth inhibition incubated for 10 days; type: functional; settings: NCI-H508, 240 h, time 10 day
DOHH-2 = assay: Antiproliferative activity against human DOHH-2 cells assessed as cell growth inhibition incubated for 10 days; type: functional; settings: DOHH-2, 240 h, time 10 day
In short: (§1)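 Outsourced panel run in 384-well plates. Cells were grown in RPMI-1640/10% FBS or a special medium at 37°C, 5% CO2. Compound was added 24 h after seeding as a 10-point, 3.16-fold series in 0.1% DMSO. Medium was refreshed and cells re-dosed at 168 h, with a time-zero plate kept. At 240 h cells were fixed, nuclei stained and imaged. gIC50 is growth midway between untreated and time zero, from a 4-parameter fit.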

[4] = test system: KATO III stomach cancer cell line; assay: Antiproliferative activity against human KATO III stomach cancer cell line assessed as cell growth inhibition incubated for 10 days; type: functional; settings: 240 h, time 10 day
In short: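 Eurofins-panel 10-day assay in 384-well plates. Cells grown in RPMI-1640 with 10% FBS, 2 mM L-alanyl-L-glutamine and 1mM Na pyruvate, or a special medium, at 37°C in 5% CO₂. Compound added 24 h after seeding, 10-point 3.16-fold series in 0.1% DMSO. Medium replaced and compound re-dosed at 168 h. Nuclei fixed and stained after 240 h, then imaged to give a relative cell count. gIC50 is the concentration giving growth midway between untreated and time-zero counts, from a 4-parameter fit.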

SNB-19 = assay: Antiproliferative activity against human SNB-19 cells assessed as cell growth inhibition incubated for 10 days; type: functional; settings: SNB-19, 240 h, time 10 day
FaDu = assay: Antiproliferative activity against human FaDu cells assessed as cell growth inhibition incubated for 10 days; type: functional; settings: 240 h, time 10 day; in short: as §1
G-402 = assay: Antiproliferative activity against human G-402 cells assessed as cell growth inhibition incubated for 10 days; type: functional; settings: G-402, 240 h, time 10 day; in short: as §1
CAKI-2 = assay: Antiproliferative activity against human CAKI-2 cells assessed as cell growth inhibition incubated for 10 days; type: functional; settings: CAKI-2, 240 h, time 10 day
In short: (§2)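 Cells kept in RPMI-1640 with 10% FBS, 2 mM L-alanyl-L-glutamine and 1 mM Na pyruvate (or a special medium) at 37°C, 5% CO2. Compound added 24 h after seeding, 10 concentrations in 3.16-fold dilution, 0.1% DMSO final. Medium replaced and cells re-dosed at 168 h; 240 h incubation. Nuclei fixed, dye-stained and imaged. gIC50 = growth midway between untreated and time-zero cell counts, from a 4-parameter fit.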

SK-NEP-1 = assay: Antiproliferative activity against human SK-NEP-1 cells assessed as cell growth inhibition incubated for 10 days; type: functional; settings: SK-NEP-1, 240 h, time 10 day
HuCCT-1 = assay: Antiproliferative activity against human HuCCT-1 cells assessed as cell growth inhibition incubated for 10 days; type: functional; settings: HuCCT-1, 240 h, time 10 day
In short: (§3)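 Eurofins panel, 384-well. Cells kept in RPMI-1640 with 10% FBS, 2 mM L-alanyl-L-glutamine and 1 mM Na pyruvate, or in a special medium, at 37°C under 5% CO2. Compound added 24 h after seeding as 10 concentrations in 3.16-fold steps, 0.1% DMSO final. Medium replaced and compound re-dosed at 168 h. After 240 h, cells fixed and nuclei stained for imaging. gIC50 = growth midway between untreated cells and time-zero count.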

A101D = assay: Antiproliferative activity against human A101D cells assessed as cell growth inhibition incubated for 10 days; type: functional; settings: 240 h, time 10 day; in short: as §2
[5] = Antiproliferative activity against human SKO-007 cells assessed as cell growth inhibition incubated for 10 days; type: functional; settings: SKO-007, 240 h, time 10 day
NCI-H441 = assay: Antiproliferative activity against human NCI-H441 cells assessed as cell growth inhibition incubated for 10 days; type: functional; settings: NCI-H441, 240 h, time 10 day
NCI-H292 = assay: Antiproliferative activity against human NCI-H292 cells assessed as cell growth inhibition incubated for 10 days; type: functional; settings: NCI-H292, 240 h, time 10 day
Hs 766 = assay: Antiproliferative activity against human Hs766T cells assessed as cell growth inhibition incubated for 10 days; type: functional; settings: Hs 766, 240 h, time 10 day; in short: as §3
ASPC1 = assay: Antiproliferative activity against human ASPC1 cells assessed as cell growth inhibition incubated for 10 days; type: functional; settings: ASPC1, 240 h, time 10 day; in short: as §2
CFPAC-1 = assay: Antiproliferative activity against human CFPAC-1 cells assessed as cell growth inhibition incubated for 10 days; type: functional; settings: CFPAC-1, 240 h, time 10 day; in short: as §2
PC-3 = assay: Antiproliferative activity against human PC-3 cells assessed as cell growth inhibition incubated for 10 days; type: functional; settings: PC-3, 240 h, time 10 day
LNCaP = assay: Antiproliferative activity against human LNCaP cells assessed as cell growth inhibition incubated for 10 days; type: functional; settings: 240 h, time 10 day
MG-63 = assay: Antiproliferative activity against human MG-63 cells assessed as cell growth inhibition incubated for 10 days; type: functional; settings: MG-63, 240 h, time 10 day
SW684 = assay: Antiproliferative activity against human SW684 cells assessed as cell growth inhibition incubated for 10 days; type: functional; settings: SW684, 240 h, time 10 day
CAL-62 = assay: Antiproliferative activity against human CAL-62 cells assessed as cell growth inhibition incubated for 10 days; type: functional; settings: CAL-62, 240 h, time 10 day; in short: as §2
Z-138 [6] = assay: Induction of cell cycle arrest in p53 knockout human Z138 cells assessed as accumulation of cells at G1 phase at 50 to 500 nM incubated for 4 days; type: functional, cell-based; settings: dose 50-500 nM, time 4.0 day
RCK8 = assay: Antiproliferative activity against human RCK8 cells assessed as reduction in cell viability; type: functional, cell-based

E3 ubiquitin-protein ligase Mdm2 (Homo sapiens), sequence (Q00987 whole entry, looked up): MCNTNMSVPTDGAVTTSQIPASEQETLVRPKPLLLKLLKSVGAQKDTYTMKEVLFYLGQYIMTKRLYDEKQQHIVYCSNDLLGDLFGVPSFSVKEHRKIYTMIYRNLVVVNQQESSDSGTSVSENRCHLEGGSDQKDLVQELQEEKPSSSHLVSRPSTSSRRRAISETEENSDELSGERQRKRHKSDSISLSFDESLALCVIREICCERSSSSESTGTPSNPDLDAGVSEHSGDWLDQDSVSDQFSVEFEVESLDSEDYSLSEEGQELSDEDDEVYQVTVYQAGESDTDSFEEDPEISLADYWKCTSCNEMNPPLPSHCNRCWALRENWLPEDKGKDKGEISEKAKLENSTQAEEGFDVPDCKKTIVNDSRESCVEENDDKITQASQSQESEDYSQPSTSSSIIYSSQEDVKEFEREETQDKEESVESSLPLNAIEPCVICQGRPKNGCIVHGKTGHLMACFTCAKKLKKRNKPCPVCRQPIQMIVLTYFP

CC(=O)N1CCC(Nc2cc(C(=O)NC[C@H](O)CN3CCc4ccccc4C3)ncn2)CC1 [PEMRAMETOSTAT]
Activity (Z-138 [1]): Active | Activity (MCF7): Active | Activity (Z-138 [2]): Dose-Dependent Effect | inhibition [3]: Active

O=C(NC[C@H](O)CN1CCc2ccccc2C1)c1ccnc(NC2CCC2)c1
GI50 (MEG-01): 10 µM | GI50 (SW48): 10 µM | GI50 (SW-620): 5.64 µM | GI50 (NCI-H508): 0.307 µM | GI50 (DOHH-2): 0.157 µM | GI50 [4]: 0.0167 µM | GI50 (SNB-19): 0.223 µM | GI50 (FaDu): 0.0154 µM | GI50 (G-402): 0.0997 µM | GI50 (CAKI-2): 0.114 µM | GI50 (SK-NEP-1): 0.264 µM | GI50 (HuCCT-1): 0.225 µM | GI50 (A101D): 0.19 µM | GI50 [5]: 0.0844 µM | GI50 (NCI-H441): 0.556 µM | GI50 (NCI-H292): 0.166 µM | GI50 (Hs 766): 1.12 µM | GI50 (ASPC1): 0.302 µM | GI50 (CFPAC-1): 0.0523 µM | GI50 (PC-3): 0.873 µM | GI50 (LNCaP): 2.93 µM | GI50 (MG-63): 0.096 µM | GI50 (SW684): 1.17 µM | GI50 (CAL-62): 0.253 µM | Activity (Z-138 [6]): Active | Activity (RCK8): Active
